Read-outs that look alike come from different tables or passages of the source. Marks after values point to notes of the source that are not given here.
Experiments:
[1] = Single oral dose pharmacokinetics of dotinurad in plasma, phase 1 study; type: in vivo, human (healthy Chinese adults); conditions: for Vd/F / half-life / AUC(0-inf) / Cmax / Tmax: human, plasma
Method in brief: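 Healthy nonsmoking Chinese adults (18–45 y, weight ≥ 50 kg) took a single oral tablet dose (1 mg n=8, 4 mg n=10, 10 mg n=8) on Day 1 after a 10-h fast. Plasma was sampled 0–48 h, separated at 2000 g for 10 min at 4 °C, and stored at −80 °C. Samples had solid-phase pretreatment, then LC-MS/MS (LOQ 1 ng/mL). Noncompartmental parameters are mean ± SD, tmax median (min–max).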

[2] = Multiple once-daily oral dose pharmacokinetics of dotinurad in plasma; type: in vivo, human (healthy Chinese adults)
Method in brief: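 In the 4-mg cohort (n=10, screening serum urate ≥ 5.5 mg/dL), a single Day 1 dose was followed by a 3-day washout. The test compound was then given orally once daily on Days 4–10, each morning after a 10-h fast. Plasma sampled 0–72 h after the Day 10 dose was assayed by LC-MS/MS (LOQ 1 ng/mL). Parameters are noncompartmental, with accumulation relative to Day 1. Mean ± SD; tss,max median (min–max).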

[3] = Safety and tolerability: treatment-emergent adverse events; type: in vivo, human (healthy Chinese adults)
Method in brief: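 Oral tablets were given fasted to three cohorts: 1 mg single (n=8), 4 mg single then 7-day once-daily (n=10), and 10 mg single (n=8). Safety covered TEAEs, hematology, blood chemistry, urinalysis, vital signs, weight, 12-lead ECG and physical examination. AEs were coded with MedDRA v25.0. The safety set was subjects with ≥ 1 dose and ≥ 1 postdose assessment, reported as n (%).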

[4] = tested on: serum urate; conditions: Chinese patients with gout, cited from earlier work
[5] = 4 mg once daily for 7 days, Day 10, N = 10, mean ± SD
[6] = 4 mg once daily for 7 days, Day 10 vs Day 1, N = 10, mean ± SD
[7] = Cohort A, 1 mg single dose, N = 8
[8] = Cohort A, 1 mg single dose, N = 8, determined as drug-related TEAE
[9] = Cohort B, 4 mg single and multiple doses, N = 10
[10] = Cohort C, 10 mg single dose, N = 8

O=C(c1cc(Cl)c(O)c(Cl)c1)N1CS(=O)(=O)c2ccccc21 [Dotinurad]
time at which mean plasma concentration reached maximum ([1]; across single oral doses of 1, 4 and 10 mg): 3.00 to 3.50 h
CL/F ([1]; across the single-dose range of 1–10 mg): 0.757 to 0.834 L/h
Vd/F ([1]; oral): 11.1 to 11.7 L
half-life ([1]; oral): ~600 min
AUC(0-inf) ([1]; po, 1 mg): 1360 ± 288 ng·h/mL
Cmax ([1]; po, 1 mg): 104 ± 18.5 ng/mL
Tmax ([1]; po, 1 mg): 3.5 h
Vd/F ([1]; po, 1 mg): 11.1 ± 2.06 L
half-life ([1]; po, 1 mg): 606 ± 75.6 min
AUC(0-inf) ([1]; po, 4 mg): 4890 ± 683 ng·h/mL
Cmax ([1]; po, 4 mg): 365 ± 35.2 ng/mL
Tmax ([1]; po, 4 mg): 3 h
Vd/F ([1]; po, 4 mg): 11.7 ± 1.12 L
AUC(0-inf) ([1]; po, 10 mg): 13600 ± 2480 ng·h/mL
Cmax ([1]; po, 10 mg): 964 ± 101 ng/mL
Tmax ([1]; po, 10 mg): 3 h
Vd/F ([1]; po, 10 mg): 11.6 ± 1.1 L
half-life ([1]; po, 10 mg): 654 ± 91.8 min
CL/F ([1]; single oral dose 1 mg, fasted, Cohort A, N = 8, mean ± SD): 0.764 ± 0.147 L/h
CL/F ([1]; single oral dose 4 mg, fasted, Cohort B Day 1, N = 10, mean ± SD): 0.834 ± 0.130 L/h
CL/F ([1]; single oral dose 10 mg, fasted, Cohort C, N = 8, mean ± SD): 0.757 ± 0.134 L/h
mean plasma concentration relative to the corresponding maximum concentration ([1]; within 48 h after single oral doses of 1 to 10 mg): below 10%
CLss/F [2, 5]: 0.923 ± 0.183 L/h
Css,av [2, 5]: 186 ± 31.8 ng/mL
Css,max [2, 5]: 397 ± 69.4 ng/mL
Css,min [2, 5]: 65.4 ± 22.1 ng/mL
tss,max ([2]; 4 mg once daily for 7 days, Day 10, N = 10, median (min–max)): 3.00 (2.00–6.00) h
Rac(AUC0–24h) accumulation ratio [2, 6]: 1.13 ± 0.121
Rac(Cmax) accumulation ratio [2, 6]: 1.09 ± 0.185
AUC ([2]; human, plasma, oral, 4 mg): 4470 ± 762 ng·h/mL
Vd/F ([2]; human, plasma, oral, 4 mg): 13.2 ± 1.64 L
half-life ([2]; human, plasma, oral, 4 mg): 606 ± 103 min
mean plasma concentration relative to the corresponding maximum concentration ([2]; within 72 h after Day 10 dose, 4 mg once daily for 7 days): below 1%
dose dependence of TEAEs ([3]; 1, 4 and 10 mg cohorts): No dose-dependent TEAEs were observed
Number of subjects with at least one TEAE, any severity [3, 7]: 2 (25.0) n (%)
Number of subjects with at least one TEAE, mild [3, 7]: 2 (25.0) n (%)
Number of subjects with at least one TEAE, moderate [3, 7]: 0 n (%)
Number of subjects with at least one TEAE, severe [3, 7]: 0 n (%)
TEAE: Blood bilirubin increased (mild) [3, 7]: 0 n (%)
TEAE: Body temperature increased (mild) [3, 7]: 0 n (%)
TEAE: Alanine aminotransferase increased (mild) [3, 8]: 1 (12.5)^a n (%)
TEAE: Blood triglycerides increased (mild) [3, 8]: 1 (12.5)^a n (%)
Number of subjects with at least one TEAE, any severity [3, 9]: 2 (20.0) n (%)
Number of subjects with at least one TEAE, mild [3, 9]: 2 (20.0) n (%)
Number of subjects with at least one TEAE, moderate [3, 9]: 0 n (%)
Number of subjects with at least one TEAE, severe [3, 9]: 0 n (%)
TEAE: Alanine aminotransferase increased (mild) [3, 9]: 0 n (%)
TEAE: Blood bilirubin increased (mild) [3, 9]: 1 (10.0) n (%)
TEAE: Blood triglycerides increased (mild) [3, 9]: 0 n (%)
TEAE: Body temperature increased (mild) [3, 9]: 1 (10.0) n (%)
Number of subjects with at least one TEAE, any severity [3, 10]: 0 n (%)
Number of subjects with at least one TEAE, mild [3, 10]: 0 n (%)
Number of subjects with at least one TEAE, moderate [3, 10]: 0 n (%)
Number of subjects with at least one TEAE, severe [3, 10]: 0 n (%)
TEAE: Alanine aminotransferase increased (mild) [3, 10]: 0 n (%)
TEAE: Blood bilirubin increased (mild) [3, 10]: 0 n (%)
TEAE: Blood triglycerides increased (mild) [3, 10]: 0 n (%)
TEAE: Body temperature increased (mild) [3, 10]: 0 n (%)
Number of subjects with at least one TEAE, any severity ([3]; Total, all cohorts, N = 26): 4 (15.4) n (%)
Number of subjects with at least one TEAE, mild ([3]; Total, all cohorts, N = 26): 4 (15.4) n (%)
Number of subjects with at least one TEAE, moderate ([3]; Total, all cohorts, N = 26): 0 n (%)
Number of subjects with at least one TEAE, severe ([3]; Total, all cohorts, N = 26): 0 n (%)
TEAE: Alanine aminotransferase increased (mild) ([3]; Total, all cohorts, N = 26): 1 (3.8) n (%)
TEAE: Blood bilirubin increased (mild) ([3]; Total, all cohorts, N = 26): 1 (3.8) n (%)
TEAE: Blood triglycerides increased (mild) ([3]; Total, all cohorts, N = 26): 1 (3.8) n (%)
TEAE: Body temperature increased (mild) ([3]; Total, all cohorts, N = 26): 1 (3.8) n (%)
severity and outcome of TEAEs ([3]; all cohorts): All the TEAEs were mild and resolved without any treatment
fatal TEAE, serious TEAE, or TEAE leading to discontinuation of study drug ([3]; all cohorts, 1–10 mg): No fatal TEAE, serious TEAE, or TEAE leading to discontinuation of study drug was reported
subjects who experienced at least 1 TEAE ([3]; all cohorts, 4 of 26 subjects): 15.4%
subjects who experienced at least 1 TEAE ([3]; single and multiple doses of 4 mg (Cohort B), 2/10 subjects): 20.0%
subjects who experienced at least 1 TEAE ([3]; single dose 1 mg (Cohort A), 2/8 subjects): 25.0%
reduction of serum urate ([4]; 2 mg, Week 12): 37.9%
reduction of serum urate ([4]; 4 mg, Week 24): 45.9%
